Assay results published in ChEMBL document CHEMBL3085705, “Design, chemical synthesis of 3-(9H-fluoren-9-yl)pyrrolidine-2,5-dione derivatives and biological activity against enoyl-ACP reductase (InhA) and Mycobacterium tuberculosis” (2013).
≈ marks a conversion by molar mass, not a printed value.

These compounds were tested on Mycobacterium tuberculosis (assay: Antimicrobial activity against Mycobacterium tuberculosis H37Rv by two-fold serial dilution method).
Type: functional
Method in brief: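 Compounds dissolved in DMSO. Single colony grown in Middlebrook 7H9 with 0.05% Tween 80 and 10% OADC at 37 °C, no shaking, to ~10^8 CFU/mL (OD600 0.8–1.0). Diluted to ~10^7 CFU/mL; 1 μL streaked onto 7H11 agar (0.5% glycerol, 10% OADC) with two-fold serial compound dilutions. MIC is the lowest concentration inhibiting growth. Repeated three times.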

First: O=C1CC(C2c3ccccc3-c3ccccc32)C(=O)N1c1cc(Cl)cc(Cl)c1 (stereo not given)
Second: O=C1CC(C2c3ccccc3-c3ccccc32)C(=O)N1c1ccc(F)cc1 (stereo not given)
The MIC of the first is lower: 19.6 µM (≈ 8 µg/mL) for the first, over 44.8 µM for the second.

First: O=C1CC(C2c3ccccc3-c3ccccc32)C(=O)N1C(=O)c1ccc2[nH]ccc2c1 (stereo not given)
Second: O=C1CC(C2c3ccccc3-c3ccccc32)C(=O)N1C(=O)c1ccccc1 (racemic)
The MIC of the first is 7.3-fold higher: 39.4 µM (≈ 16 µg/mL) for the first, 5.4 µM (≈ 1.98 µg/mL) for the second.

`O=C1CC(C2c3ccccc3-c3ccccc32)C(=O)N1` (stereo not given) and `O=C1CC(C2c3ccccc3-c3ccccc32)C(=O)N1Cc1ccccc1` (single isomer, unassigned) are within 1.5-fold of each other in MIC: 30.4 µM (≈ 8 µg/mL) for the first, 45.3 µM (≈ 16 µg/mL) for the second.

Compared with `O=C(CC(C(=O)O)C1c2ccccc2-c2ccccc21)NNC(=O)c1ccncc1` (stereo not given), `O=C(CC(C(=O)O)C1c2ccccc2-c2ccccc21)Nc1ccc(F)cc1` (stereo not given) is 4.3-fold higher in MIC: 10 µM (≈ 4.01 µg/mL) for the first, 42.6 µM (≈ 16 µg/mL) for the second.

`O=C(c1ccc2[nH]ccc2c1)N1CCN(C2c3ccccc3-c3ccccc32)CC1` and `O=C(CN1C(=O)CC(C2c3ccccc3-c3ccccc32)C1=O)c1ccccc1` (stereo not given) cannot be ordered by MIC: over 40.7 µM for the first, over 41.9 µM for the second.

Compared with `COc1cc(CN2C(=O)CC(C3c4ccccc4-c4ccccc43)C2=O)cc(OC)c1` (stereo not given), `COc1cc(N2C(=O)CC(C3c4ccccc4-c4ccccc43)C2=O)cc(OC)c1OC` (stereo not given) is lower in MIC: over 38.7 µM for the first, 37.3 µM (≈ 16 µg/mL) for the second.

`CCCCCCCCCN1C(=O)CC(C2c3ccccc3-c3ccccc32)C1=O` (stereo not given) and `CCCCCCCCC(=O)N1C(=O)CC(C2c3ccccc3-c3ccccc32)C1=O` (stereo not given) are within 1.5-fold of each other in MIC: 41.1 µM (≈ 16 µg/mL) for the first, 39.7 µM (≈ 16 µg/mL) for the second.

Going from `O=C(CC(C(=O)O)C1c2ccccc2-c2ccccc21)Nc1cc(Cl)cc(Cl)c1` (stereo not given) to `O=C(O)CC(C(=O)O)C1c2ccccc2-c2ccccc21` (stereo not given), the MIC rises from 4.7 µM (≈ 2 µg/mL) to 28.3 µM (≈ 7.99 µg/mL) (6-fold).

Compared with `O=C(CC(C(=O)O)C1c2ccccc2-c2ccccc21)NCCc1c[nH]c2ccccc12` (stereo not given), `O=C1CC(C2c3ccccc3-c3ccccc32)C(=O)N1CCc1c[nH]c2ccccc12` (stereo not given) is higher in MIC: 37.7 µM (≈ 16 µg/mL) for the first, over 39.4 µM for the second.

For `O=C(Cc1ccccc1)N1C(=O)CC(C2c3ccccc3-c3ccccc32)C1=O` (stereo not given), the MIC was 41.9 µM (≈ 16 µg/mL).

These compounds were tested against T1, Enoyl-[acyl-carrier-protein] reductase [NADH] (Mycobacterium tuberculosis) (UniProt P9WGR1) (assay: Inhibition of Mycobacterium tuberculosis InhA expressed in Escherichia coli using trans-2-dodecenoyl-coenzyme-A as substrate at 5 uM).
T1 sequence (whole entry): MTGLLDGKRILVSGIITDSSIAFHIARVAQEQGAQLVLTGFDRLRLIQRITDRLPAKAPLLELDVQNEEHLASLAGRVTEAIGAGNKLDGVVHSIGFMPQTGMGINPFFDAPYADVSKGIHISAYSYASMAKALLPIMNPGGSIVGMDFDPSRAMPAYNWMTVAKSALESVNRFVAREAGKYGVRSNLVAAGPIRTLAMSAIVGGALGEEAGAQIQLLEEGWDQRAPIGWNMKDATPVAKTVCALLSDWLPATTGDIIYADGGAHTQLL
Method in brief: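 Recombinant M. tuberculosis wild-type InhA purified from E. coli. Reaction started by adding InhA (100 nM final) to DD-CoA (50 μM final), NADH (250 μM final) and inhibitor in 30 mM PIPES, 150 mM NaCl, pH 6.8. Percent inhibition taken from initial velocity against a no-inhibitor control. Run in triplicate.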

`O=C1CC(C2c3ccccc3-c3ccccc32)C(=O)N1c1cc(Cl)cc(Cl)c1` (stereo not given) gave an inhibition of 31%.
